In the first test the target is T1, Pancreatic alpha-amylase (Sus scrofa) (UniProt P00690).
T1 sequence (whole entry): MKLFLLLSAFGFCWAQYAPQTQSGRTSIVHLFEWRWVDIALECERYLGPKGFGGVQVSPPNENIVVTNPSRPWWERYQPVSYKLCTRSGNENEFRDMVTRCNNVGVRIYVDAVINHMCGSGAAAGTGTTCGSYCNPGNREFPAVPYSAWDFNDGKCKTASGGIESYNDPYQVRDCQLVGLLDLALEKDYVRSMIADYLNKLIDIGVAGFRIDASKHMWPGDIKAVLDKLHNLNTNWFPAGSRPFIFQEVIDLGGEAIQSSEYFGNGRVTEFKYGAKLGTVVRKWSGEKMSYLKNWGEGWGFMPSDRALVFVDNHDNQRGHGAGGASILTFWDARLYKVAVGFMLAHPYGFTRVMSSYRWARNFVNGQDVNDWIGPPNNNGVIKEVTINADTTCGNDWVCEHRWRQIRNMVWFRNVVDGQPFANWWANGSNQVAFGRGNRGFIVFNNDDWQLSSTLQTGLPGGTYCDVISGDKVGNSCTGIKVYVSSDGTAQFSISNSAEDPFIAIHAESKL
As to the kind of experiment: Inhibition pig alpha-amylase at 50 to 300 ug/ml pretreated for 30 mins followed by addition of 1% starch for 10 mins by spectrometer.
Conditions: not given
The method in brief:
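PBS containing 1% starch was then added for 10 min at 37°C. The reaction was stopped with DNSA in a boiling bath for 10 min, and OD was read at 540 nm against a 0.2% maltose reference. Acarbose was the positive control. Runs were in triplicate with SD, giving % inhibition relative to an uninhibited control.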
One may read the inhibition as the change of the read-out against control, counted positive when it falls. Regarding `CCOC(=O)C1=C(C)NC(=O)NC1c1ccc2c(c1)OCO2` (configuration not stated), the inhibition was found to be 0%.

In the case of `CCOC(=O)C1=C(C)NC(=O)NC1c1ccc(OC)cc1` (configuration not stated), the inhibition was 0%.

Take `CCOC(=O)C1=C(C)NC(=O)NC1c1ccccc1F` (configuration not stated): the inhibition worked out at 0%.

Consider `CCOC(=O)C1=C(C)NC(=S)NC1c1ccc(OC)cc1` (configuration not stated), for which the inhibition came out at 66.5%.

For the compound `CCOC(=O)C1=C(C)NC(=O)NC1c1ccccc1` (configuration not stated), the inhibition came out at 0%.

On to `CCOC(=O)C1=C(C)NC(=S)N[C@H]1c1cccc(O)c1`, for which the inhibition turned out to be 0%.

`CCOC(=O)C1=C(C)NC(=S)NC1c1cccc(OC)c1` (configuration not stated): the inhibition came out at 0%.

For `CCOC(=O)C1=C(C)NC(=O)NC1c1ccc(F)cc1` (configuration not stated), the inhibition stood at 63.8%.

Turning to `CCOC(=O)C1=C(C)NC(=O)NC1c1ccc([N+](=O)[O-])cc1` (configuration not stated), the inhibition is 0%.

For the compound `CCOC(=O)C1=C(C)NC(=O)NC1c1cccc([N+](=O)[O-])c1` (configuration not stated), the inhibition amounted to 26.5%.

In a further test the target is T1, Pancreatic alpha-amylase (Sus scrofa). Kind of test: Inhibition pig alpha-amylase at 300 ug/ml pretreated for 30 mins followed by addition of 1% starch for 10 mins by spectrometer.
Conditions: not given
In outline: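 Porcine pancreatic α-amylase (1.28 mg in 25 ml PBS) was preincubated with compounds in methanol (50, 150 or 300 µg/ml) at 37°C for 30 min. PBS containing 1% starch was then added for 10 min at 37°C. The reaction was stopped with DNSA in a boiling bath for 10 min, and OD was read at 540 nm against a 0.2% maltose reference. Acarbose was the positive control. Runs were in triplicate with SD, giving % inhibition relative to an uninhibited control.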
On to `CCOC(=O)C1=C(C)NC(=S)NC1c1ccccc1` (configuration not stated), for which the inhibition is 97.2%.

Another test shares this target. To be noted: 100 mg/ml.
Compound `C[C@H]1O[C@H](O[C@H]2[C@H](O)[C@@H](O)[C@@H](O[C@H]3[C@H](O)[C@@H](O)C(O)O[C@@H]3CO)O[C@@H]2CO)[C@H](O)[C@@H](O)[C@@H]1N[C@H]1C=C(CO)[C@@H](O)[C@H](O)[C@H]1O` (some centres not stated) returned an inhibition of 100%.

The values are drawn from ChEMBL document CHEMBL3286173, “Graphite catalyzed solvent free synthesis of dihydropyrimidin-2(1H)-ones/thiones and their antidiabetic activity” (Bioorg Med Chem Lett, 2014).
